Experimental data taken from ChEMBL document CHEMBL4406801, “Novel Human Aminopeptidase N Inhibitors: Discovery and Optimization of Subsite Binding Interactions” (J Med Chem, 2019).
Values after ≈ are worked out from the molar mass of the structure shown. Active and inactive are the calls of the source. The calls are words filed in the database; no cut-off is given here.

Assays:
[1] = Partition coefficient, log D of compound at pH 7.4 by HPLC analysis; type: physicochemical; details: octanol/water
Procedure, shortened: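 LogD at pH 7.4 estimated by a chromatographic method.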

Aminopeptidase N [2] = target: T1, Aminopeptidase N (Homo sapiens, UniProt P15144); experiment: Inhibition of soluble human APN ectodomain stably expressed in HEK293 GnTI(-) cells using H-Leu-NHMec as substrate preincubated for 10 mins followed by substrate addition and measured for 1 hr by spectrofluorimetric method; details: read-out: Ki(app)
T1 sequence (P15144 whole entry, the tested form may be a part): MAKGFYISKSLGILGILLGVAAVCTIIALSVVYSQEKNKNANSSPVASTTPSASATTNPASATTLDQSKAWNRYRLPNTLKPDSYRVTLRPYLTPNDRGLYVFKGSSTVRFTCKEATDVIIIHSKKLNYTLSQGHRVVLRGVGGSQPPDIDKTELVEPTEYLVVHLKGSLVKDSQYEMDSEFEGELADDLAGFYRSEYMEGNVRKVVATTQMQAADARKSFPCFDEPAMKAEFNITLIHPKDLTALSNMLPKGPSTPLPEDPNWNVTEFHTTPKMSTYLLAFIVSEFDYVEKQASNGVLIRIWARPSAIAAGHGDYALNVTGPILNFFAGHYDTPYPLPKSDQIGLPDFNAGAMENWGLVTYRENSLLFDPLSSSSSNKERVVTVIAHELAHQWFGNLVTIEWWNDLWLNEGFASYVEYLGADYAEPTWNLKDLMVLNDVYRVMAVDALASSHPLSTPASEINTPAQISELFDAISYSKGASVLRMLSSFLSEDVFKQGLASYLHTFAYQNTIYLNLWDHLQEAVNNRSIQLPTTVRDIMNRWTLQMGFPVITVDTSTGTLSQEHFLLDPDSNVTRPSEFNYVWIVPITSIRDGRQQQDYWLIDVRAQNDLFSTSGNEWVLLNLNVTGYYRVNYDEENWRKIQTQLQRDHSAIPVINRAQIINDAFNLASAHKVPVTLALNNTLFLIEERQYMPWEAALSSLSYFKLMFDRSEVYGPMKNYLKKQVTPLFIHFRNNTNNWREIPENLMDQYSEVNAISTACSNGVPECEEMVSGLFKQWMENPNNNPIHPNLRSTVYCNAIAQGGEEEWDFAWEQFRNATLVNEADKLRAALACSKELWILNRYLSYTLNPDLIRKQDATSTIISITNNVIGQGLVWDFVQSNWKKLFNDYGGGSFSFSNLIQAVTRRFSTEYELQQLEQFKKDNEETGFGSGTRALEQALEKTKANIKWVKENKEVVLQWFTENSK

[3] = target: T2, Matrilysin (Homo sapiens) (UniProt P09237); experiment: Inhibition of MMP7 (unknown origin) using QF-24 as substrate preincubated for 1 hr followed by substrate addition and measured at 1 min interval for 1 hr by fluorescence assay
T2 sequence (whole entry): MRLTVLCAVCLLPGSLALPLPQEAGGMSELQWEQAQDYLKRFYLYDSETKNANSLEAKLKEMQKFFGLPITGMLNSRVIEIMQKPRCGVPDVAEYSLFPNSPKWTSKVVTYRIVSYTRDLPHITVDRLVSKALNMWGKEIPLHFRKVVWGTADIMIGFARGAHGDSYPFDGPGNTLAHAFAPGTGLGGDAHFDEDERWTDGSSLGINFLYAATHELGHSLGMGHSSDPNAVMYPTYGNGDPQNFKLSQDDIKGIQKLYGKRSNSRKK

[4] = Intrinsic clearance in mouse liver microsomes assessed per mg protein at 1 uM in presence of NADPH; type: ADME, Microsome; details: read-out: CLH
[5] = Half life in human plasma at 1000 ng/ml by LC-MS analysis; type: ADME, cell-free
[6] = Half life in mouse liver microsomes at 1 uM in presence of NADPH; type: ADME, Microsome
[7] = Intrinsic clearance in human liver microsomes assessed per mg protein at 1 uM in presence of NADPH; type: ADME, Microsome; details: read-out: CLH
[8] = Kinetic solubility of the compound in 0.01 M HCl at pH 2 after 30 mins by nephelometry; type: physicochemical; details: read-out: Kinetic_solubility
Procedure, shortened: (§1)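 Kinetic solubility read by nephelometry under pH 2 (stomach-like) and pH 6.5 (upper fasted small intestine-like) conditions.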

[9] = target: 72 kDa type IV collagenase (Homo sapiens, UniProt P08253); experiment: Inhibition of MMP2 (unknown origin) using QF-24 as substrate preincubated for 1 hr followed by substrate addition and measured at 1 min interval for 1 hr by fluorescence assay
Chain of 72 kDa type IV collagenase (P08253 whole entry): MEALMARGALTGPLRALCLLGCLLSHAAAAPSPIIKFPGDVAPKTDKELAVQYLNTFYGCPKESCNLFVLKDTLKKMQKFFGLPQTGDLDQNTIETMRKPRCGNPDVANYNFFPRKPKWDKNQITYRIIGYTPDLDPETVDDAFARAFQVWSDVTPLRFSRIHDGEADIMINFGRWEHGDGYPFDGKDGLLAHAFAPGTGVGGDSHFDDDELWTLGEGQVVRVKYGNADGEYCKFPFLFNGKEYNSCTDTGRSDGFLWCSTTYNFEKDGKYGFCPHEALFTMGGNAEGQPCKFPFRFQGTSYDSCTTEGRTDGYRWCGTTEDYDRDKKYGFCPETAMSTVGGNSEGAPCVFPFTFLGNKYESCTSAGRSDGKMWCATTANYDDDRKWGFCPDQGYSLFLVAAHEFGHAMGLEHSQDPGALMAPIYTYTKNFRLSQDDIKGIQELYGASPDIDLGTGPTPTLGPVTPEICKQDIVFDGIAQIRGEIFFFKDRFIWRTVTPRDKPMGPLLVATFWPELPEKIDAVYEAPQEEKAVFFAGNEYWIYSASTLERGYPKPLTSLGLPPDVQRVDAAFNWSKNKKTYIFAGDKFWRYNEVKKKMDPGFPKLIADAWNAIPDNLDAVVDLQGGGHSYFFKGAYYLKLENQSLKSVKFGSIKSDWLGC

[10] = Half life in human liver microsomes at 1 uM in presence of NADPH; type: ADME, Microsome
[11] = target: Neutrophil collagenase (Homo sapiens) (UniProt P22894); experiment: Inhibition of MMP8 (unknown origin) using QF-24 as substrate preincubated for 1 hr followed by substrate addition and measured at 1 min interval for 1 hr by fluorescence assay
Chain of Neutrophil collagenase (Homo sapiens) (P22894 101-467 limits assumed): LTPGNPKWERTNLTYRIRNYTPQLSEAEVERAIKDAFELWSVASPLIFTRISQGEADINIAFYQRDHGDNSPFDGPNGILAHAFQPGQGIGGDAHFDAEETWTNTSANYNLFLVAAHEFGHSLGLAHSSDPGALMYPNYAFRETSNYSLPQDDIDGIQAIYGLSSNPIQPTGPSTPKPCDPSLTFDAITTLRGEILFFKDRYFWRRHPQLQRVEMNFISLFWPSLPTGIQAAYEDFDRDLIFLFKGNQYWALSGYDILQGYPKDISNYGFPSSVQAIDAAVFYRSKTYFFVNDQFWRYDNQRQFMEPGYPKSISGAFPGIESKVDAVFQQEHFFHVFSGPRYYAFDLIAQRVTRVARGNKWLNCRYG

[12] = target: Matrix metalloproteinase-9 (Homo sapiens, UniProt P14780); experiment: Inhibition of MMP9 (unknown origin) using QF-24 as substrate preincubated for 1 hr followed by substrate addition and measured at 1 min interval for 1 hr by fluorescence assay
Chain of Matrix metalloproteinase-9 (P14780 whole entry): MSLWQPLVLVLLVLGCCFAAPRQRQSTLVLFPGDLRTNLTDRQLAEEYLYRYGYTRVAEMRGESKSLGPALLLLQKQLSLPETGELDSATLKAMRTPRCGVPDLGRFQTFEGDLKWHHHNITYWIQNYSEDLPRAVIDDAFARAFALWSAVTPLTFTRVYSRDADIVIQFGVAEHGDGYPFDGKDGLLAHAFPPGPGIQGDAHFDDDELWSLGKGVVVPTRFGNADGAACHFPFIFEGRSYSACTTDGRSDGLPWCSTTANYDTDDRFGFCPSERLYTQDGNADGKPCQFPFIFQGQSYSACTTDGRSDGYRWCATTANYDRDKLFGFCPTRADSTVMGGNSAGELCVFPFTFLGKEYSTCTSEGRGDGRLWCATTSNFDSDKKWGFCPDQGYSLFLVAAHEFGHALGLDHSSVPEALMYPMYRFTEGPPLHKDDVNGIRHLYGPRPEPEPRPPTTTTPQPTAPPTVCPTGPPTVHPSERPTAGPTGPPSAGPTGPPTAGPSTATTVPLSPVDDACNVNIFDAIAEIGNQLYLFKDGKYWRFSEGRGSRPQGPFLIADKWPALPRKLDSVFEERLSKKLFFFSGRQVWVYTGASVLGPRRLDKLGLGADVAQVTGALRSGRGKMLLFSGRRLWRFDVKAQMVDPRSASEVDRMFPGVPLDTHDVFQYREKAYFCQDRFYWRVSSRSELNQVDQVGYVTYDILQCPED

[13] = Cytotoxicity against human AD293 cells measured after 72 hrs by celltitre-blue assay; type: cell-based
Aminopeptidase N [14] = target: T1, Aminopeptidase N; experiment: Potency index, ratio of bestatin Ki(app) to test compound Ki(app) for soluble human APN ectodomain stably expressed in HEK293 GnTI(-) cells; type: cell-based
[15] = Half life in Swiss mouse plasma at 1000 ng/ml by LC-MS analysis; type: ADME, cell-free
[16] = Kinetic solubility of the compound in phosphate buffer at pH 6.5 after 30 mins by nephelometry; type: physicochemical; details: read-out: Kinetic_solubility; procedure, shortened: as §1
[17] = Solubility of the compound in methanol; type: physicochemical
[18] = Inhibition of Plasmodium falciparum M1 aminopeptidase; details: read-out: Ki(app)
Aminopeptidase N [19] = target: T1, Aminopeptidase N; experiment: Potency index, ratio of tosedostat Ki(app) to test compound Ki(app) for soluble human APN ectodomain stably expressed in HEK293 GnTI(-) cells; type: cell-based

CS(=O)(=O)Nc1ccc(C(=O)NC(C(=O)NO)c2ccc(-c3cc(F)c(F)c(F)c3)cc2)cc1 (stereo not drawn)
logD [1]: 2.8 | Ki (Aminopeptidase N [2]): 0.0045 µM | inhibition [3]: inactive | microsomal CLint at 1 µM [4]: < 7 µL/min/mg | half-life at 1000 ng/ml [5]: > 17 h | half-life at 1 µM [6]: > 4.17 h | microsomal CLint at 1 µM [7]: < 7 µL/min/mg | solubility kinetic at 0.5 h [8]: 12.5 to 25 µg/mL (≈ 25.3 to 50.7 µM) | IC50 [9]: 1.3 µM | half-life at 1 µM [10]: > 4.17 h | inhibition [11]: inactive | IC50 [12]: > 100 µM | CC50 at 72 h [13]: 41 µM | Ratio Ki(app) (Aminopeptidase N [14]): 527 | half-life at 1000 ng/ml [15]: > 17 h | solubility kinetic at 0.5 h [16]: 12.5 to 25 µg/mL (≈ 25.3 to 50.7 µM)

O=C(Cc1ccc(O)c(O)c1)NC(C(=O)NO)c1ccc(-c2cc(F)c(F)c(F)c2)cc1 (stereo not drawn)
solubility [17]: Insoluble

COC(=O)C(NC(=O)CC(=O)O)c1ccc(-c2cc(F)c(F)c(F)c2)cc1 (stereo not drawn)
solubility [17]: Insoluble

CC(C)C[C@@H](C(=O)N[C@H](C(=O)OC1CCCC1)c1ccccc1)[C@H](O)C(=O)NO [TOSEDOSTAT]
Ki (Aminopeptidase N [2]): 1.18 µM | inhibition [3]: Active | Ki [18]: 6.15 µM | IC50 [9]: 0.19 µM | inhibition [11]: Active | IC50 [12]: 1.5 µM

O=C(Cc1ccc(F)c(O)c1)NC(C(=O)NO)c1ccc(-c2cc(F)c(F)c(F)c2)cc1 (stereo not drawn)
solubility [17]: Insoluble

O=C(NO)C(NCc1ccc(F)c(O)c1)c1ccc(-c2cc(F)c(F)c(F)c2)cc1 (stereo not drawn)
Ki (Aminopeptidase N [2]): > 1000 µM

O=C(Cc1ccc(O)c(F)c1)NC(C(=O)NO)c1ccc(-c2cc(F)c(F)c(F)c2)cc1 (stereo not drawn)
solubility [17]: Insoluble

NS(=O)(=O)Nc1ccc(C(=O)NC(C(=O)NO)c2ccc(-c3cc(F)c(F)c(F)c3)cc2)cc1 (stereo not drawn)
logD [1]: 2.6 | Ki (Aminopeptidase N [2]): 0.0082 µM | inhibition [3]: inactive | microsomal CLint at 1 µM [4]: < 7 µL/min/mg | half-life at 1000 ng/ml [5]: > 17 h | half-life at 1 µM [6]: > 4.17 h | microsomal CLint at 1 µM [7]: < 7 µL/min/mg | solubility kinetic at 0.5 h [8]: 6.3 to 12.5 µg/mL (≈ 12.7 to 25.3 µM) | IC50 [9]: 2.1 µM | half-life at 1 µM [10]: > 4.17 h | inhibition [11]: inactive | IC50 [12]: > 100 µM | CC50 at 72 h [13]: 149 µM | half-life at 1000 ng/ml [15]: > 17 h | solubility kinetic at 0.5 h [16]: 12.5 to 25 µg/mL (≈ 25.3 to 50.6 µM)

CC(C)C[C@H](NC(=O)[C@@H](O)[C@H](N)Cc1ccccc1)C(=O)O [UBENIMEX]
Ki [18]: 1.53 µM

CC(C)(C)C(=O)NC(C(=O)NO)c1ccc(-c2cc(F)c(F)c(F)c2)cc1 (stereo not drawn)
Ki (Aminopeptidase N [2]): 0.118 µM | inhibition [3]: inactive | Ratio Ki(app) (Aminopeptidase N [19]): 10 to 20 | Ki [18]: 0.331 µM | inhibition [11]: inactive | Ratio Ki(app) (Aminopeptidase N [14]): 10 to 20

CNC(=O)[C@@H](NC(=O)[C@H](CC(C)C)[C@H](O)C(=O)NO)C(C)(C)C
inhibition [3]: Active | inhibition [11]: Active

O=C(Cc1ccc(O)cc1)NC(C(=O)NO)c1ccc(-c2cc(F)c(F)c(F)c2)cc1 (stereo not drawn)
solubility [17]: Insoluble

O=C(NC(C(=O)NO)c1ccc(-c2cc(F)c(F)c(F)c2)cc1)c1ccc(O)c(O)c1 (stereo not drawn)
solubility [17]: Insoluble
